From ChEMBL document CHEMBL3792332, “Novel chromone and xanthone derivatives: Synthesis and ROS/RNS scavenging activities” (Eur J Med Chem, 2016) come the findings set out here.

Holding throughout (format): physicochemical
Data set [1] in a line: Antioxidant activity assessed as inhibition of superoxide induced reduction of NBT measured for 2 mins by UV-visible spectrophotometric method. To be noted: for inhibition (INH): 2 min. The method in brief:
(§1)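 Superoxide produced by the NADH/PMS/O2 system at room temperature. NBT reduction followed at 560 nm over 2 min. Compounds in DMSO at final 25–200 μM. IC50 from % inhibition vs concentration curves, at least four independent experiments in triplicate. The single-concentration line is % inhibition at the top concentration.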

Data set [2] can be described thus: Antioxidant activity assessed as inhibition of H2O2 induced lucigenin oxidation at 37 degC. A digest of the protocol:
(§2)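 H2O2 scavenging by chemiluminescence: H2O2-induced lucigenin oxidation, signal recorded immediately after the plate enters the reader. Compounds in DMSO at final 31.25–1000 μM, 37 °C. IC50 from % inhibition vs concentration curves (5–7 concentrations in triplicate, at least four independent experiments). Single-concentration line gives % effect at the top concentration. Quercetin as positive control.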

Data set [3] can be described thus: Antioxidant activity assessed as inhibition of HOCl-induced oxidation of DHR to rhodamine 123 at 37 degC by fluorimetric method. The method in brief: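 HOCl made daily by adjusting 1% NaOCl to pH 6.2 with 10% H2SO4. HOCl-induced DHR oxidation to rhodamine 123 read immediately at ex 480/em 528 nm, 37 °C. Compounds in ethanol, final 6.25–400 μM. IC50 from inhibition curves, 5–7 concentrations in triplicate, ≥4 independent experiments.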

The nature of data set [4]: Antioxidant activity assessed as inhibition of singlet oxygen induced oxidation of non-fluorescent DHR to fluorescent rhodamine 123 at 37 degC measured after 30 mins by fluorimetric method. Particulars: for inhibition (INH): 0.5 h. The method in brief:
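Singlet oxygen generated by thermal decomposition of NDPO2 at 37 °C. DHR oxidation to rhodamine 123 read fluorimetrically after 30 min incubation. Compounds in DMSO, final 0.3125–20 μM for chromones and 0.625–80 μM for xanthones. IC50 from % inhibition curves, 5–7 concentrations in triplicate, ≥4 independent experiments.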

The nature of data set [5]: Antioxidant activity assessed as inhibition of NO-induced oxidation of non-fluorescent DAF-2 to the fluorescent triazolofluorescein after 30 mins by fluorimetric method. Particulars: for inhibition (INH): 0.5 h. The method in brief:
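•NO released from NOC-5; oxidation of DAF-2 to DAF-2T read fluorimetrically (ex 485/em 528 nm) after 30 min at 37 °C. Compounds in DMSO at final 0.25–8 μM. IC50 derived from % inhibition vs concentration curves, 5–7 concentrations in triplicate, at least four independent experiments.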

The nature of data set [6]: Antioxidant activity assessed as inhibition of peroxynitrite induced oxidation of the non-fluorescent dihydrorhodamine 123 to the fluorescent rhodamine 123 after 2 mins by fluorimetric method. To be noted: for inhibition (INH): 2 min. The method in brief: (§3)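 Peroxynitrite (synthesized in-house) oxidizes DHR to rhodamine 123; fluorescence read after 2 min at 37 °C. Compounds in DMSO at final 0.156–5 μM. A parallel set was run with 25 mM NaHCO3 to mimic physiological CO2. IC50 from inhibition curves, 5–7 concentrations in triplicate, ≥4 independent experiments.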

The nature of data set [7]: Antioxidant activity assessed as inhibition of peroxynitrite induced oxidation of the non-fluorescent dihydrorhodamine 123 to the fluorescent rhodamine-123 in presence of NaHCO3 after 2 mins by fluorimetric method. The method in brief: as §3
Data set [8] is described as follows: Antioxidant activity assessed as inhibition of H2O2 induced lucigenin oxidation at 1000 uM at 37 degC. The method in brief: as §2
A short description of data set [9]: Antioxidant activity assessed as inhibition of superoxide induced reduction of NBT measured for 2 mins at 200 uM by UV-visible spectrophotometric method. A digest of the protocol:
as §1

`O=c1cc(/C=C/C=C/c2ccc(O)c(O)c2)oc2cccc(O)c12`: the half-inhibitory concentration (IC50) result is “ND(Insoluble)” in data set [1]; 125 µM in data set [2]; 94 µM in data set [3]; 1.1 µM in data set [4]; 1.23 µM in [5]; 0.34 µM in data set [6]. Moreover, the IC50 in data set [7] was 0.4 µM. In addition, the “inhibition (INH)” value in data set [2], in data set [3], in data set [4], in data set [5] and in [6] was “Dose-dependent effect” in each case.
On to `O=c1cc(/C=C/C=C/c2ccc(O)c(O)c2)oc2ccccc12`, for which the IC50 entry in data set [1] is “ND(Insoluble)”; in [2] it was 143 µM; in data set [3], 32 µM; in data set [4], 1.3 µM; in data set [5], 0.82 µM; in data set [6], 0.33 µM. Moreover, the half-maximal inhibitory concentration (IC50) in data set [7] came to 0.34 µM. The “inhibition (INH)” value in [2], in data set [3], in [4], in data set [5] and in data set [6] was “Dose-dependent effect” in each case.
In the case of `O=c1c2c(O)cccc2oc2cccc(-c3ccc(O)c(O)c3)c12`, the “inhibition (INH)” value in [1], in [2], in data set [3], in [4], in data set [5] and in data set [6] was “Dose-dependent effect” throughout. Besides, the IC50 in data set [1] (read-out: IC50) is 80 µM; in data set [2], 658 µM; in data set [3] it was 96 µM; in data set [4], 10 µM; in data set [5] it was 1.5 µM; in data set [6] it was 0.57 µM. Moreover, the IC50 in data set [7] was 0.56 µM.
For `O=c1c2ccccc2oc2cccc(-c3ccc(O)c(O)c3)c12`, the “inhibition (INH)” value in data set [1] is reported as “Dose-dependent effect”; in [8], 12%; in data set [3], “Dose-dependent effect”; in [4], “Dose-dependent effect”; in [5] it was “Dose-dependent effect”; in data set [6], “Dose-dependent effect”. For the same compound, the IC50 in [1] (read-out: IC50) is 55 µM; in data set [3], 158 µM; in data set [4], 4.4 µM; in data set [5], 1.99 µM; in data set [6], 0.51 µM; in [7], 0.35 µM.
For the compound `O=c1cc(/C=C/C=C/c2ccc(O)c(O)c2)oc2cc(O)ccc12`, the “inhibition (INH)” value in data set [9] is on record as 36%; in [2], “Dose-dependent effect”; in [3] it was “Dose-dependent effect”; in [4], “Dose-dependent effect”; in data set [5], “Dose-dependent effect”; in data set [6], “Dose-dependent effect”. The half-maximal inhibitory concentration (IC50) in [2] was 121 µM; in data set [3], 17 µM; in data set [4], 1.6 µM; in [5] it was 1.42 µM; in [6], 0.29 µM; in data set [7], 0.3 µM.
Take `O=c1c2ccc(O)cc2oc2cccc(-c3ccc(O)c(O)c3)c12`: the “inhibition (INH)” value in data set [1], in data set [2], in [3], in data set [4], in data set [5] and in data set [6] was “Dose-dependent effect” throughout. The IC50 in data set [1] (read-out: IC50) was determined as 61 µM; in data set [2] it was 518 µM; in [3], 31 µM; in data set [4] it was 7.3 µM; in data set [5], 1.08 µM; in [6] it was 0.39 µM. Also, the half-maximal inhibitory concentration (IC50) in data set [7] came to 0.66 µM.
For the compound `O=c1c(O)c(-c2ccc(O)c(O)c2)oc2cc(O)cc(O)c12` [QUERCETIN], the 50% inhibitory concentration (IC50) in data set [1] (read-out: IC50) stood at 60 µM; in data set [2], 1340 µM; in [3] it was 2.4 µM; in [4], 1.5 µM; in data set [5] it was 0.77 µM; in data set [6] it was 0.45 µM. The half-maximal inhibitory concentration (IC50) in data set [7] was determined as 0.68 µM.

One may read the IC50 as the concentration needed to halve the response being measured.
